ChEMBL document CHEMBL2375221, “Preparation and antimalarial activity of semisynthetic lycorenine derivatives” (Eur J Med Chem, 2013)

These molecules were tested on Plasmodium falciparum (assay: Antimalarial activity against chloroquine-sensitive Plasmodium falciparum F-32 Tanzania infected in blood assessed as decrease in parasitaemia after 48 hrs).
Format: functional, organism-based
Method in brief: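 P. falciparum F-32 Tanzania (chloroquine-sensitive) grown in glucose-enriched RPMI 1640 with 10% human serum at 37 °C. After 24 h at 37 °C, the medium was replaced with fresh medium containing compound in DMSO at three concentrations (0.1, 1, 10). Incubation continued 48 h. On day three, a blood smear from each well was used to score parasitaemia versus control. IC50 was read graphically against concentration.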

Row | SMILES | IC50
1 | CC(C)C(=O)O[C@H]1C=C2CCN(C)[C@H]2[C@@H]2c3cc4c(cc3C(=O)O[C@@H]21)OCO4 | 57.1 µM
2 | C=Cc1ccc(C(=O)O[C@H]2C=C3CCN(C)[C@H]3[C@@H]3c4cc5c(cc4C(=O)O[C@@H]32)OCO5)cc1 | 49.4 µM
3 | CN1CCC2=C[C@H](O)[C@H]3NC(=O)c4cc5c(cc4[C@H]3[C@@H]21)OCO5 | 18.8 µM
4 | CN1CCC2=C[C@H](OC(=O)c3cccc(C(=O)O[C@H]4C=C5CCN(C)[C@H]5[C@@H]5c6cc7c(cc6C(=O)O[C@@H]54)OCO7)n3)[C@H]3OC(=O)c4cc5c(cc4[C@H]3[C@@H]21)OCO5 | 3.9 µM
5 | CN1CCC2=C[C@H](OC(=O)c3ccc(C(=O)O[C@H]4C=C5CCN(C)[C@H]5[C@@H]5c6cc7c(cc6C(=O)O[C@@H]54)OCO7)cc3)[C@H]3OC(=O)c4cc5c(cc4[C@H]3[C@@H]21)OCO5 | 1.3 µM
6 | CN1CCC2=CC(=O)[C@H]3OC(=O)c4cc5c(cc4[C@H]3[C@@H]21)OCO5 [2-OXOHIPPEASTRINE] | 79.8 µM
7 | CN1CC=C2C=C[C@H]3OC(=O)c4cc5c(cc4[C@H]3[C@@H]21)OCO5 | 94.1 µM
8 | C=Cc1cccc(-c2cc3c(cc2C(=O)O)OCO3)c1N(C)C | 67.5 µM
9 | CN1CC[C@@]2(O)[C@@H]1[C@@H]1c3cc4c(cc3C(=O)O[C@@H]1[C@@H](O)[C@@H]2O)OCO4 | 68.7 µM
10 | CN1CC[C@]2(Br)C[C@H](O)[C@H]3OC(=O)c4cc5c(cc4[C@H]3[C@H]12)OCO5 | 58.7 µM
11 | CN1CC[C@]2(Cl)C=C[C@H]3OC(=O)c4cc5c(cc4[C@H]3[C@H]12)OCO5 | 84 µM
12 | C=CCCC(=O)O[C@H]1C=C2CCN(C)[C@H]2[C@@H]2c3cc4c(cc3C(=O)O[C@@H]21)OCO4 | 55.4 µM
13 | CN1CCC2=C[C@H](OC(=O)c3ccc(Br)cc3)[C@H]3OC(=O)c4cc5c(cc4[C@H]3[C@@H]21)OCO5 | 42.2 µM
14 | CN1CCC2=C[C@H](OC(=O)c3cccnc3)[C@H]3OC(=O)c4cc5c(cc4[C@H]3[C@@H]21)OCO5 | 49.8 µM
15 | CN1CC[C@@H]2C[C@H](O)[C@H]3OC(=O)c4cc5c(cc4[C@H]3[C@@H]21)OCO5 | 78.8 µM
16 | CN1CC[C@]2(O)[C@H](Br)[C@H](O)[C@H]3OC(=O)c4cc5c(cc4[C@H]3[C@H]12)OCO5 | 58.3 µM
17 | CN1CCC2=C[C@H](OC(=O)c3cccc(C(=O)O[C@H]4C=C5CCN(C)[C@H]5[C@@H]5c6cc7c(cc6C(=O)O[C@@H]54)OCO7)c3)[C@H]3OC(=O)c4cc5c(cc4[C@H]3[C@@H]21)OCO5 | 1.3 µM

Row | SMILES | IC50
18 | C=Cc1cccc(-c2cc3c(cc2C(=O)O)OCO3)c1N(C)CC | 86.1 µM
19 | COc1cc2c(cc1OC)[C@@H]1[C@H](OC2=O)[C@@H](O)C=C2CCN(C)[C@H]21 | 84.5 µM
20 | CN1CCC2=C[C@H](OC(=O)CCCCC(=O)O[C@H]3C=C4CCN(C)[C@H]4[C@@H]4c5cc6c(cc5C(=O)O[C@@H]43)OCO6)[C@H]3OC(=O)c4cc5c(cc4[C@H]3[C@@H]21)OCO5 | 4 µM
21 | C[N+]1=CCC2=C[C@H](O)[C@H]3OC(=O)c4cc5c(cc4[C@H]3[C@@H]21)OCO5 | > 100 µM
22 | CC(=O)O[C@H]1C=C2CCN(C)[C@H]2[C@@H]2c3cc4c(cc3C(=O)O[C@@H]21)OCO4 | 58.8 µM
23 | C[N+]1([O-])CCC2=C[C@H](O)[C@H]3OC(=O)c4cc5c(cc4[C@H]3[C@@H]21)OCO5 (stereo partly drawn) | 87.6 µM
24 | CCOC(=O)O[C@H]1C=C2CCN(C)[C@H]2[C@@H]2c3cc4c(cc3C(=O)O[C@@H]21)OCO4 | 61.8 µM
25 | COC(=O)c1cc(C(=O)OC)cc(C(=O)O[C@H]2C=C3CCN(C)[C@H]3[C@@H]3c4cc5c(cc4C(=O)O[C@@H]32)OCO5)c1 | 7.4 µM
26 | C=Cc1cccc(-c2cc3c(cc2C(=O)OC)OCO3)c1N(C)CCCC | 76.2 µM
27 | CN1CCC2=C[C@H](O)[C@H]3OC(=O)c4cc(O)c(O)cc4[C@H]3[C@@H]21 | 9.9 µM
28 | C=Cc1cccc(-c2cc3c(cc2C(=O)O)OCO3)c1N(C)CCCC | > 100 µM
29 | COC(=O)c1cc2c(cc1-c1cc(OC(C)=O)cc3c1N(C)CC3)OCO2 | 70.4 µM
30 | CN1CCC2=C[C@H](O)[C@H]3OC(=O)c4cc5c(cc4[C@H]3[C@@H]21)OCO5 | 12.7 µM
31 | CN1CCC2=C[C@H](O)[C@H]3OC(=O)c4cc5c(cc4[C@@]3(O)[C@@H]21)OCO5 | 60.4 µM
32 | C=Cc1cccc(-c2cc3c(cc2C(=O)O)OCO3)c1N(C)CCCCCCCCCCC | > 100 µM
33 | C=Cc1cccc(-c2cc3c(cc2C(=O)OC)OCO3)c1N(C)C | 67.6 µM
